This is an account of results in ChEMBL document CHEMBL1151723, “Antiplasmodial alkaloids from Desmos rostrata” (J Nat Prod, 2008).

The structures appear in SMILES notation. Bounds are passed on as bounds.

One assay deals with KB. Description: Cytotoxicity against human KB cells after 72 hrs by neutral red staining. It counts as functional, cell-based. The method, boiled down: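 Human nasopharynx carcinoma KB cells (3 × 10^3 cells/mL) in D-MEM with 10% FCS, 2 mM L-glutamine, penicillin G, streptomycin, gentamicin. Compound stocks in DMSO/H2O (1:9). Exposure 72 h at 37 °C, air/CO2 95:5; growth read colorimetrically by neutral red uptake of living cells, relative to untreated cells.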

The next assay concerns Plasmodium falciparum. Description: Antiplasmodial activity against Plasmodium falciparum FcB1 as [3H]hypoxanthine uptake after 24 hrs. The assay is classed as functional, organism-based. The method, boiled down: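 Chloroquine-resistant FcB1/Colombia P. falciparum, asynchronous cultures at 1% parasitemia, 1.5% final hematocrit. Compounds taken from 10 µg/mL DMSO solution, diluted in culture medium; 24 h at 37 °C in candle jar, then 0.5 µCi [3H]hypoxanthine per well, further 24 h. Freeze-thaw, harvest onto glass fibre filters, scintillation count; inhibition vs same-plate untreated control; IC50 by Desjardins method.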

As for `COc1ccc2c(c1OC)C[C@H]1NCCc3c(OC)c4c(c-2c31)OCO4` [DESMOROSTRATINE], the IC50 with KB turned out to be 2.4 µM; in the assay on Plasmodium falciparum, 3.6 µM. For `COc1cc2c(cc1O)CC[n+]1cc3cc(OC)c(OC)cc3cc1-2` [DEHYDRODISCRETINE], the 50% inhibitory concentration (IC50) with KB was above 29 µM; in the assay on Plasmodium falciparum, 0.9 µM.

With `CC(=O)O[C@@]12CO[C@@H]1C[C@H](O)[C@@]1(C)C(=O)[C@H](O)C3=C(C)[C@@H](OC(=O)[C@H](O)[C@@H](NC(=O)OC(C)(C)C)c4ccccc4)C[C@@](O)([C@@H](OC(=O)c4ccccc4)[C@H]21)C3(C)C` [DOCETAXEL], in the assay with KB, the IC50 was determined as 0.0002 µM. For the molecule `COc1cc2c(cc1O)CCN1Cc3cc(OC)c(OC)cc3C[C@@H]21` [DISCRETINE], the figures for the 50% inhibitory concentration (IC50) in the assay with KB and with Plasmodium falciparum were above 29 µM and 1.6 µM, respectively.

Consider `COc1cc2c(cc1O)CC[N+]1([O-])Cc3cc(OC)c(OC)cc3C[C@@H]21` (stereo partly drawn), for which the IC50 is above 28 µM in the assay with KB and 4.2 µM in the assay with Plasmodium falciparum. Taken in the same sequence, the figures for `COc1c(O)cc2c3c(cc4ccccc4c13)NC2=O` [ARISTOLACTAM AII] were above 37 µM and above 37 µM. Taken in the same sequence, the figures for `COc1cc2c(cc1OC)-c1c(OC)c(O)cc3c1[C@H](C2)N(C)CC3` [PREDICENTRINE] were above 29 µM and 27.8 µM.

A word on the IC50: it is the concentration that gives 50% inhibition. A high value points to weaker potency.
